# Many of the other results were omitted from the sample, so hits are more common in it than they were.
# H69AR inhibit: growth inhibitors of human H69AR lung tumor cells | viability, % at 10 µM | hit rate 6% among 85,000 | H69AR lung tumor viability, ATP luminescence, 72 h; stronger effect = lower value;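 active = viability at or below 40%; inactive = viability above 40%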;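 also: multidrug resistant small cell line overexpressing MRP-1 efflux transporter; 100% = mean luminescence of untreated control wells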
# PTK2B oligo ant: Pyk2 (human) oligomerization antagonism; Q14289; Q293 cells, Pyk2 FERM NanoBiT luminescence; stronger effect = lower value; z-score (the deposit names both 25 µM and 10 µM); hit rate 0.83% among 99,000;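 active = Z-score of -3 or lower, scaled per plate to the spread of control and sample wells; inactive = z-score above -3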;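 also: negative z-score means lost luminescence so less FERM oligomerization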
# Target sequence (Q14289 whole entry, looked up): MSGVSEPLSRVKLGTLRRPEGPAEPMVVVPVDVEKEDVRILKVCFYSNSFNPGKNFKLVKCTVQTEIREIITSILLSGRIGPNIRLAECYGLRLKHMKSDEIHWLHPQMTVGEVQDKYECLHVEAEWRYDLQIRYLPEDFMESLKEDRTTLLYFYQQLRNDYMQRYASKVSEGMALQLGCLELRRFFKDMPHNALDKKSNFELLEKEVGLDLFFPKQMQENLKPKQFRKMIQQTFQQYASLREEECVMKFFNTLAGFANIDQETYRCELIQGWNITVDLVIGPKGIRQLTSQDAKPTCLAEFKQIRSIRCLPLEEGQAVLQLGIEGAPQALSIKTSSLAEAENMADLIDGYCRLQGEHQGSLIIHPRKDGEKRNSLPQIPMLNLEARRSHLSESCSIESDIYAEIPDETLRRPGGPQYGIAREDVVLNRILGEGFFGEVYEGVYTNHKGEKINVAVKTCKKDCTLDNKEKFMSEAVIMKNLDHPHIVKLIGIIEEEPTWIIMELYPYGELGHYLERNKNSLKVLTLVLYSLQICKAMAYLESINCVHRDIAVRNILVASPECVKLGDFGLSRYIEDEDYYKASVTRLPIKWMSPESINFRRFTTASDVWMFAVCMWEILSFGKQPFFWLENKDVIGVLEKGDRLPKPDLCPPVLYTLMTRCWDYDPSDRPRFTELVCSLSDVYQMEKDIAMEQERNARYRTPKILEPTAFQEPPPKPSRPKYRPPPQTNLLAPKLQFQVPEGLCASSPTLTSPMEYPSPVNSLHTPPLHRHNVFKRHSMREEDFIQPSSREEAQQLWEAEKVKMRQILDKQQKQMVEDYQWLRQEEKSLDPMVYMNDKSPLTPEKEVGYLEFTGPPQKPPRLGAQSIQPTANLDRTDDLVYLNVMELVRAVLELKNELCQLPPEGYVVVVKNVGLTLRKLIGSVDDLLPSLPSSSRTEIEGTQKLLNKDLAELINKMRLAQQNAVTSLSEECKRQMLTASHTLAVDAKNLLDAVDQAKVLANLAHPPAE
# PTEN del growth: growth suppressors of cells with PTEN tumor suppressor deletion | HCT116 PTEN-null viability, CellTiter-Glo, 60 h; stronger effect = lower value | viability, % at 10 µM | hit rate 1.2% among 140,000 | AID 827;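 active = viability at or below a set limit, 4 SD under the median of all tested compounds, cut at about 3.7% in these data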;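 also: PTEN knockout HCT116 line with beta catenin targeted HCT116 as companion control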
# HUVEC prolif 384: inhibitors of human endothelial cell proliferation; HUVEC proliferation, CellTiter-Glo luminescence, 72 h; stronger effect = lower value; viability, % at 10 µM (by protocol); hit rate 1.1% among 86,000; AID 648;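 active = viability at or below 30%; inactive = viability above 30%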;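 also: 100% = median luminescence of DMSO-only cell control wells on each plate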
# bCat KO growth: beta-catenin-lacking colon tumor cell growth suppression | HCT116 beta-catenin knockout viability, CellTiter-Glo, 60 h; stronger effect = lower value | viability, % at 10 µM | hit rate 1.5% among 140,000 | AID 818;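 active = viability at or under a set limit, the compound median less 4 SD, cut at about 6% in these data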;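 also: 0% = Hyamine 1622 control at 20 µM and 100% = untreated cell control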
# Lung fibro prol: blocks proliferation of human lung fibroblasts. LL 47 human lung fibroblast viability, ATP luminescence; stronger effect = lower value. viability, % at 10 µM. hit rate 1.1% among 85,000;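 active = viability at or below 50% in the single dose screen; inactive = viability above 50%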;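 also: compound exposure lasted 72 h before the ATP readout; 100% = median luminescence of untreated cell-only wells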
#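 test system = LL 47 human lung fibroblasts | amount = 1,150 fibroblasts seeded per well | medium = 15% FBS in IMEM | times = overnight cell rest, 72 h compound treatment at 37 °C | measured by = CellTiter-Glo luminescence measuring cellular ATP | read-out = viability percentage against median untreated-cell control | benchmarks = cell-only wells, no compound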
# * marks the source's active call; other numbers are inactive results; · = no result shown.
SMILES,H69AR inhibit,PTK2B oligo ant,PTEN del growth,HUVEC prolif 384,bCat KO growth,Lung fibro prol
Cc1cc(OCCCCCNCCO)cc(C)c1Cl,37*,0.61,3.6*,73,14,75
O=C(NC1=C(Nc2ccc(Cl)cc2)C(=O)c2ccccc2C1=O)c1ccccc1,·,·,49,·,34,·
O=C(COC(=O)c1ccc(CO)cc1)NCc1cccs1,·,·,104,·,91,·
O=C(CSc1ncnc2c1oc1ccccc12)NCc1ccc(F)cc1,60,·,87,74,74,89
O=C(Nc1ccc(N2CCN(C(=O)c3ccco3)CC2)cc1)c1ccccc1F,58,0.02,85,96,100,98
COc1cc(/C=N/NC(=S)Nc2cccc(Cl)c2C)ccc1OCC(=O)N1CC(C)OC(C)C1 (stereo unspecified),·,-1.4,53,·,64,·
COc1cc2c(cc1NC(=O)CSc1nnc(COc3ccc(Cl)cc3)n1C)oc1ccccc12,91,-0.11,46,70,61,90
CCc1nc(Nc2ccc(OC)c(OC)c2)c2nnn(Cc3ccccc3Cl)c2n1,56,-2.5,62,27*,52,84
N#Cc1ccsc1NC(=O)CSc1ncn[nH]1,93,-0.13,116,98,115,99
CC(CCc1ccccc1)NC(=O)C1CCN(S(=O)(=O)N2CCOCC2)CC1 (stereo unspecified),·,0.21,88,·,90,·
CC(C)SC1=NC(C)(C)C=C(/C=C/c2ccc(Cl)cc2Cl)N1,34*,0.6,22,26*,19,82
CCOC(=O)c1cc(-c2ccncc2)nc2c1c(C)nn2C,33*,1.1,48,46,44,57
Cn1c(Cc2ccccc2)nnc1SCc1ccc(C(=O)O)cc1,·,·,90,·,95,·
COc1ccccc1Oc1ccc(S(=O)(=O)N2CCOCC2)cc1S(=O)(=O)N1CCOCC1,91,-0.51,107,84,91,99
CCOc1ccccc1NC(=O)Cn1cnc2c(cnn2-c2ccc(C)c(C)c2)c1=O,95,2.4,96,102,98,·
COc1ccc(-n2c(Cc3cccn3C)nnc2SCC(=O)Nc2cccc(OC)c2)cc1,37*,·,83,93,97,95
O=C(NNC1=C(C(=O)C(F)(F)F)CCC1)c1ccccc1Cl,51,0.89,31,15*,22,68
c1ccc(-c2cn3c4c(sc3n2)CCCC4)cc1,21*,0.66,46,52,44,67
CCN(CC)c1ccc(NC(=O)COC(=O)c2ccc3ccccc3n2)cc1,93,0.34,96,95,98,99
Cc1ccc2cc(CCNC(=O)c3ccc(C)c([N+](=O)[O-])c3)c(=O)[nH]c2c1,·,-0.52,90,·,96,·
Clc1ccc(SCc2cc(-c3ccc(Cl)cc3)on2)cc1,·,0.75,105,·,96,·
COc1ccc(C(N)=O)cc1N,·,-0.15,104,·,94,·
CC(=O)/C=C/c1ccc2ccccc2n1,0.8*,-0.06,1.2*,30*,1.5*,7.4*
COCCn1nnnc1C(c1cc2cc(OC)ccc2[nH]c1=O)N1CCC(Cc2ccccc2)CC1 (stereo unspecified),3.8*,0.96,2.7*,96,3.0*,106
O=C1CC(c2ccco2)CC(O)=C1C=Nc1cc(Cl)ccc1O (stereo unspecified),5.3*,0.14,88,77,81,99
CC(C)CCn1c(SCc2ccc(Cl)cc2)nc2c1c(=O)[nH]c(=O)n2C,28*,-2.4,85,66,72,75
Cc1ccc(C)c(N(C(=O)Cn2nnc(-c3cccs3)n2)C(C(=O)NC2CC2)c2ccc(C)o2)c1 (stereo unspecified),84,-4.3*,93,84,95,87
Cn1nc(C(=O)Nc2nc3ccccc3[nH]2)c2ccccc2c1=O,·,·,69,·,77,·
Cc1cc(C)nc(NN2C(=O)/C(=C/c3ccccc3)SC2=S)n1,·,-1.8,98,·,104,·
Cc1nn2c(-c3cccc(NC(=O)CSc4nc5ccccc5o4)c3)nnc2c2ccccc12,9.6*,-1.7,61,72,68,109

# Screening data (PubChem)
